Measured values published in ChEMBL document CHEMBL1828538, “Synthesis and pharmacological evaluation of indole-based sigma receptor ligands” (Eur J Med Chem, 2011).
Calls of active or inactive are those of the source.

How the values were obtained:
[1] = target: Mu-type opioid receptor (Homo sapiens) (UniProt P35372); test: Displacement of radioligand from opioid mu receptor assessed as 50% receptor inhibition at 10^-5 M
Summary of the method: (§1)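 Part of a contracted (NovaScreen) panel of 64 radioligand/enzyme assays, with the test compound run at 10⁻⁵ M and 10⁻⁷ M. Each assay was scored by whether radioligand displacement exceeded 50% at each concentration.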

[2] = target: T1, Substance-K receptor (Homo sapiens) (UniProt P21452); test: Displacement of radioligand from neurokinin NK2 receptor assessed as 50% receptor inhibition at 10^-5 M; summary of the method: as §1
T1 sequence (whole entry): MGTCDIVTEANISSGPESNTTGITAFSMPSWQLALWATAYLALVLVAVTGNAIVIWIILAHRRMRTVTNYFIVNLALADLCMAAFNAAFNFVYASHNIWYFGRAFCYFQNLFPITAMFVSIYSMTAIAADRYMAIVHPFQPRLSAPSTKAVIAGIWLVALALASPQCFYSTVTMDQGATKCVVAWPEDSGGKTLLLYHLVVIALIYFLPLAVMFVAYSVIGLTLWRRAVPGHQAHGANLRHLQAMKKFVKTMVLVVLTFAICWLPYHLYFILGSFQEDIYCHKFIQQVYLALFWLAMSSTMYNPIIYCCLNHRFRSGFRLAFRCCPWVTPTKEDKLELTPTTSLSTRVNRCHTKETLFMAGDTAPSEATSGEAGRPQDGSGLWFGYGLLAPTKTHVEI

[3] = target: Mu-type opioid receptor (Homo sapiens) (UniProt P35372); test: Displacement of radioligand from opioid mu receptor assessed as 50% receptor inhibition at 10^-7 M; summary of the method: as §1
[4] = target: Cannabinoid receptor 1 (Homo sapiens) (UniProt P21554); test: Displacement of radioligand from cannabinoid CB1 receptor assessed as 50% receptor inhibition at 10^-5 M; summary of the method: as §1
[5] = target: T1, Substance-K receptor (Homo sapiens); test: Displacement of radioligand from neurokinin NK2 receptor assessed as 50% receptor inhibition at 10^-7 M; summary of the method: as §1
[6] = Displacement of radioligand from sodium channel site 2 assessed as 50% receptor inhibition at 10^-7 M; summary of the method: as §1
D(1A) dopamine receptor = D(1A) dopamine receptor (Homo sapiens, UniProt P21728); test: Displacement of [3H]SCH-23390 from human D1 receptor in cell-based assay
Summary of the method: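 LhD1 cells were labelled with 0.18 nM [3H]SCH-23390, with 1 μM SCH-23390 for nonspecific binding. Ki was from standard assay conditions, as mean ± SEM of replicates. A value >10000 nM denotes under 30% displacement at that concentration.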

[7] = target: Sodium-dependent serotonin transporter (Homo sapiens, UniProt P31645); test: Displacement of [125I]RTI-55 from human SERT expressed in HEK293 cells; assay type: cell-based
[8] = Displacement of radioligand from adrenergic alpha2 receptor assessed as 50% receptor inhibition at 10^-7 M; summary of the method: as §1
[9] = Displacement of radioligand from muscarinic receptor assessed as 50% receptor inhibition at 10^-7 M; summary of the method: as §1
[10] = Displacement of radioligand from BZT-sensitive L-type calcium channel assessed as 50% receptor inhibition at 10^-7 M; summary of the method: as §1
[11] = target: T2, Glycine receptor subunit alpha-1 (Homo sapiens) (UniProt P23415); test: Displacement of radioligand from strychnine sensitive glycine receptor assessed as 50% receptor inhibition at 10^-5 M; summary of the method: as §1
T2 sequence (whole entry): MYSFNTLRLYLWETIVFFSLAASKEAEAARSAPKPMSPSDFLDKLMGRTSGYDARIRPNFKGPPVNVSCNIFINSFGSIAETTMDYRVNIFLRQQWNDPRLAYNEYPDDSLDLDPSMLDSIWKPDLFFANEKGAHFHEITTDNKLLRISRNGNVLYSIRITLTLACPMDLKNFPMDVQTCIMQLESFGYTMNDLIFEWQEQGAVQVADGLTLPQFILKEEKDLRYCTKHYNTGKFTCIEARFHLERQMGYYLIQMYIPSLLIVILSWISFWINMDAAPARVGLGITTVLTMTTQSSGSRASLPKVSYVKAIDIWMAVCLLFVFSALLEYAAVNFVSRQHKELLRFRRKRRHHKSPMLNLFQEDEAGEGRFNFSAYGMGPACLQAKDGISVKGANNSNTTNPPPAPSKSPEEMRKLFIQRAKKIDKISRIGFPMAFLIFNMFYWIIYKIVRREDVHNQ

[12] = Displacement of radioligand from adrenergic alpha1 receptor assessed as 50% receptor inhibition at 10^-7 M; summary of the method: as §1
[13] = target: 5-hydroxytryptamine receptor 2A (Homo sapiens, UniProt P28223); test: Displacement of […] from human 5HT2A receptor expressed in HEK cells; assay type: cell-based, HEK293
[14] = target: Sodium-dependent dopamine transporter (Homo sapiens, UniProt Q01959); test: Displacement of [125I]RTI-55 from human DAT expressed in HEK293 cells; assay type: cell-based
Summary of the method: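 Nonspecific binding was defined with 5 μM mazindol. Ki was determined under standard conditions and reported as mean ± SEM of replicate assays. A value >10000 nM means less than 30% radioligand displacement at that concentration.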

[15] = target: Cannabinoid receptor 1 (Homo sapiens) (UniProt P21554); test: Displacement of radioligand from cannabinoid CB1 receptor assessed as 50% receptor inhibition at 10^-7 M; summary of the method: as §1
[16] = Displacement of radioligand from adrenergic alpha2 receptor assessed as 50% receptor inhibition at 10^-5 M; summary of the method: as §1
[17] = target: Histamine H1 receptor (Homo sapiens) (UniProt P35367); test: Displacement of radioligand from histamine H1 receptor assessed as 50% receptor inhibition at 10^-5 M; summary of the method: as §1
[18] = target: T3, Muscarinic acetylcholine receptor M2 (Homo sapiens) (UniProt P08172); test: Displacement of radioligand from muscarinic M2 receptor assessed as 50% receptor inhibition at 10^-7 M; summary of the method: as §1
T3 sequence (whole entry): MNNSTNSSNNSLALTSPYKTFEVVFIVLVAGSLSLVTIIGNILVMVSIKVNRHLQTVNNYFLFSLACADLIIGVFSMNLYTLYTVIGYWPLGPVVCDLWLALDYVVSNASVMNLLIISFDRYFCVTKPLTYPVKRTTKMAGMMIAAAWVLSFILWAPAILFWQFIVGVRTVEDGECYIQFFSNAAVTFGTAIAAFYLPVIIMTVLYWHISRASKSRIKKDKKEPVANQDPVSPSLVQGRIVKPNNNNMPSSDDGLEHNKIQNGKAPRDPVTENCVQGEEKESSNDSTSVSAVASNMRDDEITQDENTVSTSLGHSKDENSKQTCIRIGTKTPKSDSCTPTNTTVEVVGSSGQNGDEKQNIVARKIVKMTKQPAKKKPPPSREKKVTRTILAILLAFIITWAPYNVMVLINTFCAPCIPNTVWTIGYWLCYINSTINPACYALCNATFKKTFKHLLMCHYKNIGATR

[19] = target: Cannabinoid receptor 2 (Homo sapiens) (UniProt P34972); test: Displacement of radioligand from cannabinoid CB2 receptor assessed as 50% receptor inhibition at 10^-5 M; summary of the method: as §1
[20] = Displacement of radioligand from dopamine D4.2 receptor assessed as 50% receptor inhibition at 10^-7 M; summary of the method: as §1
[21] = target: T3, Muscarinic acetylcholine receptor M2 (Homo sapiens); test: Displacement of radioligand from muscarinic M2 receptor assessed as 50% receptor inhibition at 10^-5 M; summary of the method: as §1
[22] = Displacement of radioligand from dopamine D4.2 receptor assessed as 50% receptor inhibition at 10^-5 M; summary of the method: as §1

Chain of Mu-type opioid receptor (Homo sapiens) (P35372 whole entry): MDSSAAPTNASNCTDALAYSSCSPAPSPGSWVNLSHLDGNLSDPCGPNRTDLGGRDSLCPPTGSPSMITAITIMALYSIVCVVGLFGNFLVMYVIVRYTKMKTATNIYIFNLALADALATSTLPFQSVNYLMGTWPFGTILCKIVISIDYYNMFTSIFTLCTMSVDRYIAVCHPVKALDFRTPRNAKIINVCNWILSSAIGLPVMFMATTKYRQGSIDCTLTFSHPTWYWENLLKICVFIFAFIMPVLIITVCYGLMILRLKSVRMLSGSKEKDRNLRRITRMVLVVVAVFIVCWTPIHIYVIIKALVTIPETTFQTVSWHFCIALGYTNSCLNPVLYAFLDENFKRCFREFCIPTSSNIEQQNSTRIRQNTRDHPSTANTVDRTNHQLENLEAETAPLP
Chain of Cannabinoid receptor 1 (Homo sapiens) (P21554 whole entry): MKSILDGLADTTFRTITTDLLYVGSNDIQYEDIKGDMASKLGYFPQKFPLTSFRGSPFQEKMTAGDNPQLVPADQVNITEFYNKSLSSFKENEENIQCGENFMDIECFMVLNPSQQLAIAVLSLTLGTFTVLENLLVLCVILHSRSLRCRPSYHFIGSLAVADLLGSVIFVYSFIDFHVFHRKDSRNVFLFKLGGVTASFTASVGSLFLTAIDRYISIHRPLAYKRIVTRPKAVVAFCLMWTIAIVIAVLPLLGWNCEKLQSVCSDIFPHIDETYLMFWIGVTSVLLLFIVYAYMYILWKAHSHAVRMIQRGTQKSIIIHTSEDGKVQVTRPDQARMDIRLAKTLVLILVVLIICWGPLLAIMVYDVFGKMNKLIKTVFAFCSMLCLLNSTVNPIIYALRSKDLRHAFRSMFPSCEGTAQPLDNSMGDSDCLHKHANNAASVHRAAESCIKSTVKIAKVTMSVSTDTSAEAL
Chain of D(1A) dopamine receptor (P21728 whole entry): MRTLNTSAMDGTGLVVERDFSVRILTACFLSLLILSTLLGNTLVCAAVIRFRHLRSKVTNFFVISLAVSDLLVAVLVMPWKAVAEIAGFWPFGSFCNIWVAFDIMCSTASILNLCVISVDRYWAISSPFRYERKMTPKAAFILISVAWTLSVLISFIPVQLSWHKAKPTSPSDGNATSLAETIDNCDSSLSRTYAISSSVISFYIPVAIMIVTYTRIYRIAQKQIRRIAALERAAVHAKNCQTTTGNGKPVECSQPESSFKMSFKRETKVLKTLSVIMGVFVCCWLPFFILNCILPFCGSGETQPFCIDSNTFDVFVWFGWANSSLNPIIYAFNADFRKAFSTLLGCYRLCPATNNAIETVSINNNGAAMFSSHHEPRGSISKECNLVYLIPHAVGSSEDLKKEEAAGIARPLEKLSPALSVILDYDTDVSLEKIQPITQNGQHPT
Chain of 5-hydroxytryptamine receptor 2A (P28223 whole entry): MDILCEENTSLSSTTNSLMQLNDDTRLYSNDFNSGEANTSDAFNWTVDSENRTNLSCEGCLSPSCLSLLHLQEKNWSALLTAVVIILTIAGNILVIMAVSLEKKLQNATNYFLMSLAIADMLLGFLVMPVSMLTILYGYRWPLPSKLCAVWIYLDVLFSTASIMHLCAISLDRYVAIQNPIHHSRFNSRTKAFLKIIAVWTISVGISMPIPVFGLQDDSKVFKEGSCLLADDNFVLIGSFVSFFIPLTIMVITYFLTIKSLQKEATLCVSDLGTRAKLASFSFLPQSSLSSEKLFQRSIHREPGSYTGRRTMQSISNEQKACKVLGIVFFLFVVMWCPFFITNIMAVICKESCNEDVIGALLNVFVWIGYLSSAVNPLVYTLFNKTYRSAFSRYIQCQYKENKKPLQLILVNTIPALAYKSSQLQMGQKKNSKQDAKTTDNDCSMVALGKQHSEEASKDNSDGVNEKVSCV
Chain of Sodium-dependent dopamine transporter (Q01959 whole entry): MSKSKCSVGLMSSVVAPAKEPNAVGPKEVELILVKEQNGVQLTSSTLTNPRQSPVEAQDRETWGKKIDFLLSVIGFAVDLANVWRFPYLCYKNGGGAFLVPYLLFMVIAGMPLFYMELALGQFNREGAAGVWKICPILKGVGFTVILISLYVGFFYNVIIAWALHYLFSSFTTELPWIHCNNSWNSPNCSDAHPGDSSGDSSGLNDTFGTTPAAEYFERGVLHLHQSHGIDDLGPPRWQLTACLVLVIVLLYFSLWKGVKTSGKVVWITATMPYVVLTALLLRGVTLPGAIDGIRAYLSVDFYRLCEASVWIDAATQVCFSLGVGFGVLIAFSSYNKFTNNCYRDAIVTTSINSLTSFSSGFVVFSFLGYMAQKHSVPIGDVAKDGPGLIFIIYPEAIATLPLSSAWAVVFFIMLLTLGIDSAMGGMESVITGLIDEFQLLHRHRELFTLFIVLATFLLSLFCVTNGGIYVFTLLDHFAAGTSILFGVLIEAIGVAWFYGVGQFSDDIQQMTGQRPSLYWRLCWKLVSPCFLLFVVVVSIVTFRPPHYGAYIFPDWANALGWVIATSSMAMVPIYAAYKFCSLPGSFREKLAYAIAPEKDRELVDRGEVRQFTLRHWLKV
Chain of Histamine H1 receptor (Homo sapiens) (P35367 whole entry): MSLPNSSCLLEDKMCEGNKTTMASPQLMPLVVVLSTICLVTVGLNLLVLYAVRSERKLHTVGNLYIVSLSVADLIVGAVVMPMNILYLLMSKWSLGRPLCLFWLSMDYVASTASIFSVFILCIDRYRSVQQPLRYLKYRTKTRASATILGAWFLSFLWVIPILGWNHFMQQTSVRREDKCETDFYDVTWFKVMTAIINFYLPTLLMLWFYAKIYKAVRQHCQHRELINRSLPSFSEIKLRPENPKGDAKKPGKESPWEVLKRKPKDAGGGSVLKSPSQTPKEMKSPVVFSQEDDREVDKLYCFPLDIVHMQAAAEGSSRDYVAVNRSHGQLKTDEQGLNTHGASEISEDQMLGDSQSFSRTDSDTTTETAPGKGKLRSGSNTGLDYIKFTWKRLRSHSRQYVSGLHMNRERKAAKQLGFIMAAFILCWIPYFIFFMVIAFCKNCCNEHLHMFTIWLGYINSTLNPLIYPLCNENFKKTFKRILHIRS
Chain of Cannabinoid receptor 2 (Homo sapiens) (P34972 whole entry): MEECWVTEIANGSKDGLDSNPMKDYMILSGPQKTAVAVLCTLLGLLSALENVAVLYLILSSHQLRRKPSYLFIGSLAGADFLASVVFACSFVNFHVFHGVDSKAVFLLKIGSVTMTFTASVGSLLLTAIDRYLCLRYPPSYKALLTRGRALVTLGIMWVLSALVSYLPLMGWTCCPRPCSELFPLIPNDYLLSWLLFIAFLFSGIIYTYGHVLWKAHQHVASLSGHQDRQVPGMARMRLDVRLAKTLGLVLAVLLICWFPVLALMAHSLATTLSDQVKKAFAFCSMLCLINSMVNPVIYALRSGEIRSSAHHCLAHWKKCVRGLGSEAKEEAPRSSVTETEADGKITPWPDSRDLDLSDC
Chain of Sodium-dependent serotonin transporter (P31645 whole entry): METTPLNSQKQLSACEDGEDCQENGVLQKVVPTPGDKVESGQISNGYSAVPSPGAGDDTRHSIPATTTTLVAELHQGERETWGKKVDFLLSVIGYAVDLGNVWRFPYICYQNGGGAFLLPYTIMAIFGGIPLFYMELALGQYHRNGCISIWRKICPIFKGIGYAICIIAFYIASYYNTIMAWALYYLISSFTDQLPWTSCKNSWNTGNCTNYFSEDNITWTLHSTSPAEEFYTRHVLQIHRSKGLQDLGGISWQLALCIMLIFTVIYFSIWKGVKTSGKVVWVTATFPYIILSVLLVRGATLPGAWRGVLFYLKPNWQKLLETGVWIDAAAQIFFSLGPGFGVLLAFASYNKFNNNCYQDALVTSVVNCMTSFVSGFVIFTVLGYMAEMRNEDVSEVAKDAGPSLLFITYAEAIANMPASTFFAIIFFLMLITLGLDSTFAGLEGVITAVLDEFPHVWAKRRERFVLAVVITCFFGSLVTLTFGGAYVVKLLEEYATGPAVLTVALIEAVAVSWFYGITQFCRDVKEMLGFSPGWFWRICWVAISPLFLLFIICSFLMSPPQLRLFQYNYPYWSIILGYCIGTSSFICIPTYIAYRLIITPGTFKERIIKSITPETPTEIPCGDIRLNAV

COc1cc2c(cc1OC)CN(CCCCn1cc(-c3ccc(F)cc3)c3ccccc31)CC2
> 10000 nM: Ki (D(1A) dopamine receptor)
active: inhibition [1] | inhibition [2] | inhibition [4] | inhibition [11] | inhibition [16] | inhibition [17] | inhibition [19] | inhibition [21] | inhibition [22]
inactive: inhibition [3] | inhibition [5] | inhibition [6] | inhibition [8] | inhibition [9] | inhibition [10] | inhibition [12] | inhibition [15] | inhibition [18] | inhibition [20]
1270 nM: Ki [13]
295 nM: Ki [7]
5000 nM: Ki [14]
